In ChEMBL document CHEMBL1145471, “Small molecule regulators of autophagy identified by an image-based high-throughput screen” (Proc Natl Acad Sci U S A, 2007) one finds Activity data, which are given here for three compounds.

Holding throughout (format): functional
The subject of assay [1] is H4. In words: Increase in light chain 3-GFP+ autophagosome vesicle intensity per cell in human H4 cells at 4.8 uM after 24 hrs by high throughput fluorescence microscopy relative to control. In short, it runs like this:
(§1)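 H4 cells stably expressing LC3-GFP, seeded in 96-well plates and exposed to compound for 24 h; fixed in 4% paraformaldehyde, nuclei stained with 3 μg/ml DAPI. Automated fluorescence microscopy scored number, size and intensity of LC3-GFP spots; values expressed relative to DMSO-treated wells, rapamycin positive control. Triplicate wells, mean ± SD; experiments repeated three times.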

Assay [2] deals with H4. Briefly: Induction of light chain 3-GFP level in human H4 cells at 4.8 uM after 24 hrs by high throughput fluorescence microscopy relative to control. In short, it runs like this: (§2)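 H4 cells stably expressing LC3-GFP, kept in DMEM/10% FBS at 37°C, 5% CO2, were seeded in 96-well plates and exposed to compound for 24 h. Cells were then fixed in 4% paraformaldehyde and stained with 3 μg/ml DAPI. Automated fluorescence microscopy scored the number, size and intensity of LC3-GFP spots. Values are percent of DMSO wells, in triplicate, mean ± SD. Rapamycin served as positive control.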

For assay [3], the system named is H4. In words: Increase in light chain 3-GFP+ autophagosome vesicle number per cell in human H4 cells at 4.8 uM after 24 hrs by high throughput fluorescence microscopy relative to control. In short, it runs like this:
as §2

Assay [4] has as its system H4. Briefly: Increase in light chain 3-GFP+ autophagosome vesicle area per cell in human H4 cells at 4.8 uM after 24 hrs by high throughput fluorescence microscopy relative to control. In short, it runs like this: as §1
Assay [5] concerns H4. In words: Induction of light chain 3-GFP level in human H4 cells at 4.5 uM after 24 hrs by high throughput fluorescence microscopy relative to control. In short, it runs like this:
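H4 cells stably expressing LC3-GFP, grown in DMEM with 10% FBS, penicillin/streptomycin and 2 mM L-glutamine at 37°C, 5% CO2. Cells were seeded in 96-well plates and exposed to library compounds at 3–12 μM for 24 h, then fixed in 4% paraformaldehyde and stained with 3 μg/ml DAPI. LC3-GFP spot number, size and intensity were measured by high-throughput fluorescence microscopy and expressed relative to DMSO. Triplicates, mean ± SD.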

The test system of assay [6] is H4. Briefly: Increase in light chain 3-GFP+ autophagosome vesicle area per cell in human H4 cells at 4.5 uM after 24 hrs by high throughput fluorescence microscopy relative to control. In short, it runs like this: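 H4 cells stably expressing LC3-GFP, seeded in 96-well plates and exposed to compound for 24 h; screening concentrations were 3–12 μM, with rapamycin 0.22 μM and bafilomycin A1 0.40 μM. Cells fixed in 4% paraformaldehyde and stained with 3 μg/ml DAPI. Number, size and intensity of LC3-GFP spots measured by high-throughput fluorescence microscopy and expressed as percent of DMSO-treated wells. Rapamycin was the positive control. Triplicate wells, mean ± SD; experiments repeated three times.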

Assay [7] relates to H4. Briefly: Increase in light chain 3-GFP+ autophagosome vesicle intensity per cell in human H4 cells at 4.5 uM after 24 hrs by high throughput fluorescence microscopy relative to control. In short, it runs like this: (§3)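 H4 cells stably expressing LC3-GFP were grown in DMEM with 10% FBS and 2 mM L-glutamine at 37°C, 5% CO2. They were exposed to each compound for 24 h, with DMSO as negative and rapamycin as positive control. Cells were then fixed in 4% paraformaldehyde and stained with 3 μg/ml DAPI. High-throughput fluorescence imaging scored LC3-GFP spot number, size and intensity, expressed relative to DMSO. Mean ± SD of triplicates; experiments repeated three times.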

The subject of assay [8] is H4. Briefly: Increase in light chain 3-GFP+ autophagosome vesicle number per cell in human H4 cells at 4.5 uM after 24 hrs by high throughput fluorescence microscopy relative to control. In short, it runs like this: as §3
Assay [9] concerns H4. Briefly: Increase in long-lived protein degradation in human H4 cells after 24 hrs relative to control. The arrangement: concentration or dose not given beside the values.
Assay [10] has as its system H4. Briefly: Increase in long-lived protein degradation in human H4 cells after 2 hrs relative to control. On the set-up: concentration or dose not given beside the values.
The subject of assay [11] is H4. Briefly: Decrease in FYVE-RFP+ vesicle intensity per cell in human H4 cells after 4 hrs relative to control. On the set-up: concentration or dose not given beside the values. In short, it runs like this:
(§4)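 H4 cells stably expressing FYVE-RFP (H4-FYVE), grown in DMEM with 10% FBS, penicillin/streptomycin and 2 mM L-glutamine at 37°C, 5% CO2, seeded in 96-well plates and exposed to compound. Fixed in 4% paraformaldehyde, nuclei stained with 3 μg/ml DAPI, FYVE-RFP+ vesicles quantified by high-throughput fluorescence microscopy against DMSO control. Triplicate wells, mean ± SD.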

Assay [12] concerns H4. Briefly: Increase in long-lived protein degradation in human H4 cells after 4 hrs relative to control. On the set-up: concentration or dose not given beside the values.
Assay [13] concerns H4. In words: Increase in long-lived protein degradation in human H4 cells after 1 hr relative to control. On the set-up: concentration or dose not given beside the values.
Assay [14] relates to H4. Briefly: Decrease in FYVE-RFP+ vesicle intensity per cell in human H4 cells after 2 hrs relative to control. The arrangement: concentration or dose not given beside the values. In short, it runs like this: as §4
In assay [15] the test system is H4. In words: Decrease in FYVE-RFP+ vesicle intensity per cell in human H4 cells after 8 hrs relative to control. The arrangement: concentration or dose not given beside the values. In short, it runs like this:
as §4

Regarding `CNc1ccc2oc(C[C@@H]3OC4(CC[C@@H]3C)O[C@H]([C@@H](C)C(=O)c3ccc[nH]3)[C@H](C)C[C@H]4C)nc2c1C(=O)O` (some centres undefined), the Activity with H4 [1] worked out at 15083%; in the assay with H4 [2], 49.3%; in the assay on H4 [3] it was 181.04%; in the assay with H4 [4] it was 172.66%.
Regarding `Cn1cc(C2=C(c3cn(CCCSC(=N)N)c4ccccc34)C(=O)NC2=O)c2ccccc21` [BISINDOLYLMALEIMIDE IX], the Activity in the assay on H4 [5] is 50.58%; in the assay with H4 [6] it was 190.1%; in the assay on H4 [7], 240.67%; in the assay with H4 [8], 190.07%.
As to `COC1=C2C[C@@H](C)C[C@H](OC)[C@H](O)[C@@H](C)/C=C(\C)[C@H](OC(N)=O)[C@@H](OC)/C=C\C=C(/C)C(=O)NC(=CC1=O)C2=O` [GELDANAMYCIN], the Activity in the assay with H4 [9] is on record as 72.93%; with H4 [10], 74.67%; in the assay with H4 [11] it was 41.33%; in the assay with H4 [5] it was 81.41%; in the assay with H4 [12], 87.795%; with H4 [13], 87.25%. The Activity came to 35.18% with H4 [14]; 398.91% in the assay with H4 [6]; 546.8% in the assay on H4 [7]; 313.52% with H4 [8]; 39.26% with H4 [15].
